Data taken from ChEMBL document CHEMBL3244174, “Synthesis and biological activity of some new furan quaternary salts” (J Med Chem, 1977).
Converted amounts (≈) assume the structure as drawn.

What was measured:
[1] = test system: Candida albicans; experiment: Antifungal activity against Candida albicans SKF 2270 assessed as growth inhibition by agar dilution method; type: functional
[2] = test system: Cryptococcus neoformans; experiment: Antifungal activity against Cryptococcus neoformans 103 assessed as growth inhibition by agar dilution method; type: functional
[3] = test system: Trichophyton mentagrophytes; experiment: Antifungal activity against Trichophyton mentagrophytes A-280 USPHS assessed as growth inhibition by agar dilution method; type: functional
[4] = test system: Trichophyton rubrum; experiment: Antifungal activity against Trichophyton rubrum 252 CSTM assessed as growth inhibition by agar dilution method; type: functional
[5] = test system: Microsporum canis; experiment: Antifungal activity against Microsporum canis VM-200 USPHS assessed as growth inhibition by agar dilution method; type: functional
[6] = test system: Nannizzia gypsea; experiment: Antifungal activity against Microsporum gypseum 153 CSTM assessed as growth inhibition by agar dilution method; type: functional
[7] = test system: Histoplasma capsulatum; experiment: Antifungal activity against Histoplasma capsulatum RNSH Hi-70 1/2 assessed as growth inhibition by agar dilution method; type: functional
[8] = test system: Staphylococcus aureus; experiment: Antibacterial activity against Staphylococcus aureus ATCC 6538 assessed as growth inhibition after 24 hrs by dilution tube method; type: functional; details: ATCC 6538, 24 h
Procedure, shortened: (§1)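 Broth tube dilution in Tryptone Soya Broth, duplicate tubes at each concentration. MIC (μg/ml) was the highest dilution preventing visible growth. Nitrofurantoin run under the same conditions.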

[9] = test system: Enterococcus faecalis; experiment: Antibacterial activity against Streptococcus faecalis ATCC 10541 assessed as growth inhibition after 24 hrs by dilution tube method; type: functional; details: ATCC 10541, 24 h; procedure, shortened: as §1
[10] = test system: Pseudomonas aeruginosa; experiment: Antibacterial activity against Pseudomonas aeruginosa ATCC 10145 assessed as growth inhibition after 24 hrs by dilution tube method; type: functional; details: ATCC 10145, 24 h; procedure, shortened: as §1
[11] = test system: Klebsiella pneumoniae; experiment: Antibacterial activity against Klebsiella pneumoniae ATCC 10031 assessed as growth inhibition after 24 hrs by dilution tube method; type: functional; details: ATCC 10031, 24 h; procedure, shortened: as §1
[12] = test system: Salmonella typhi; experiment: Antibacterial activity against Salmonella typhi 115 assessed as growth inhibition after 24 hrs by dilution tube method; type: functional, Salmonella enterica subsp. enterica serovar Typhi; details: Salmonella enterica, 115, 24 h
Procedure, shortened: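 Dilution tube method in Tryptone Soya Broth; MIC (μg/ml) taken as highest dilution preventing visible growth; duplicates at every concentration; nitrofurantoin reference run under same conditions.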

[13] = test system: Agrobacterium tumefaciens; experiment: Antibacterial activity against Agrobacterium tumefaciens NRRL B-36 assessed as growth inhibition after 24 hrs by dilution tube method; type: functional; details: NRRL B-36, 24 h; procedure, shortened: as §1
[14] = test system: Escherichia coli; experiment: Antibacterial activity against Escherichia coli 114 assessed as growth inhibition after 24 hrs by dilution tube method; type: functional; details: Escherichia coli, 114, 24 h; procedure, shortened: as §1

SMILES | MIC [1] | MIC [2] | MIC [3] | MIC [4] | MIC [5] | MIC [6] | MIC [7] | MIC [8] | MIC [9] | MIC [10] | MIC [11] | MIC [12] | MIC [13] | MIC [14]
C[N+](C)(CCOc1c(Br)cc(Br)cc1Br)Cc1ccc(Br)o1.[Br-] | > 200 µg/mL | 50 µg/mL | 100 µg/mL | > 200 µg/mL | 100 µg/mL | > 200 µg/mL | 100 µg/mL | 25 µg/mL | 25 µg/mL | 25 µg/mL | 25 µg/mL | > 200 µg/mL | 100 µg/mL | > 200 µg/mL
C[C@@H]1[C@H](O)[C@@H](C)/C=C/C=C/C=C/C=C/C=C/C=C/C=C/[C@H](O[C@@H]2O[C@H](C)[C@@H](O)[C@H](N)[C@@H]2O)C[C@@H]2O[C@](O)(C[C@@H](O)C[C@@H](O)[C@H](O)CC[C@@H](O)C[C@@H](O)CC(=O)O[C@H]1C)C[C@H](O)[C@H]2C(=O)O [AMPHOTERICIN B] | 2.5 µg/mL (≈ 2.71 µM) | – | 10 µg/mL (≈ 10.8 µM) | 10 µg/mL (≈ 10.8 µM) | 5 µg/mL (≈ 5.41 µM) | 10 µg/mL (≈ 10.8 µM) | 0.5 µg/mL (≈ 0.541 µM) | – | – | – | – | – | – | –
C[N+](C)(CCCCOc1ccc(Cl)cc1)Cc1ccc(Br)o1.[Br-] | > 200 µg/mL | > 200 µg/mL | > 200 µg/mL | > 200 µg/mL | > 200 µg/mL | > 200 µg/mL | > 200 µg/mL | 100 µg/mL | 100 µg/mL | 50 µg/mL | 100 µg/mL | 100 µg/mL | 100 µg/mL | 100 µg/mL
Cc1cc(OCCCCCCCCCC[N+](C)(C)Cc2ccc(Br)o2)c(C(C)C)cc1Cl.[Br-] | > 200 µg/mL | 100 µg/mL | – | > 200 µg/mL | 100 µg/mL | > 200 µg/mL | 100 µg/mL | 25 µg/mL | 50 µg/mL | 25 µg/mL | – | > 200 µg/mL | > 200 µg/mL | > 200 µg/mL
C[N+](C)(CCCCOc1ccc(Cl)cc1)Cc1ccc([N+](=O)[O-])o1.[Br-] | > 200 µg/mL | > 200 µg/mL | > 200 µg/mL | > 200 µg/mL | > 200 µg/mL | > 200 µg/mL | > 200 µg/mL | 100 µg/mL | > 200 µg/mL | 100 µg/mL | 100 µg/mL | > 200 µg/mL | > 200 µg/mL | > 200 µg/mL
C[N+](C)(CCCCOc1ccccc1Cl)Cc1ccc([N+](=O)[O-])o1.[Br-] | > 200 µg/mL | > 200 µg/mL | > 200 µg/mL | > 200 µg/mL | > 200 µg/mL | > 200 µg/mL | > 200 µg/mL | 100 µg/mL | > 200 µg/mL | 100 µg/mL | 100 µg/mL | > 200 µg/mL | > 200 µg/mL | > 200 µg/mL
C[N+](C)(CCCCOc1ccccc1Cl)Cc1ccc(Br)o1.[Br-] | > 200 µg/mL | > 200 µg/mL | > 200 µg/mL | > 200 µg/mL | > 200 µg/mL | > 200 µg/mL | > 200 µg/mL | 100 µg/mL | > 200 µg/mL | 100 µg/mL | 100 µg/mL | > 200 µg/mL | > 200 µg/mL | > 200 µg/mL
C[N+](C)(CCCCCOc1ccccc1Cl)Cc1ccc(Br)o1.[Br-] | > 200 µg/mL | > 200 µg/mL | > 200 µg/mL | > 200 µg/mL | > 200 µg/mL | > 200 µg/mL | > 200 µg/mL | 50 µg/mL | > 200 µg/mL | 50 µg/mL | 100 µg/mL | > 200 µg/mL | > 200 µg/mL | > 200 µg/mL
C[N+](C)(CCCCCOc1ccc(Cl)cc1Cl)Cc1ccc(Br)o1.[Br-] | > 200 µg/mL | 50 µg/mL | > 200 µg/mL | > 200 µg/mL | 50 µg/mL | > 200 µg/mL | 100 µg/mL | 25 µg/mL | 50 µg/mL | 10 µg/mL | 25 µg/mL | > 200 µg/mL | 50 µg/mL | > 200 µg/mL
O=C1CN(/N=C/c2ccc([N+](=O)[O-])o2)C(=O)N1 [NITROFURANTOIN] | – | – | – | – | – | – | – | 25 µg/mL (≈ 105 µM) | 100 µg/mL (≈ 420 µM) | 2.5 µg/mL (≈ 10.5 µM) | 5 µg/mL (≈ 21 µM) | 25 µg/mL (≈ 105 µM) | 25 µg/mL (≈ 105 µM) | 25 µg/mL (≈ 105 µM)
